In series [1] the target is Dipeptidyl peptidase 4 (Homo sapiens, UniProt P27487). The series is described as follows: Inhibition of human DPP4.
A short description of series [2]: Half life in rat at 1 mg/kg, iv. As to conditions: in vivo. The arrangement: dose 1 mg/kg, route intravenous. It is filed as ADME, organism-based.
Series [3] is described as follows: Bioavailability in dog at 1 mg/kg, iv and 1 mg/kg, po. It is filed as ADME, organism-based, Canis lupus familiaris. As to conditions: in vivo.
A short description of series [4]: Bioavailability in rat at 1 mg/kg, iv and 5 mg/kg, po. Type of series: ADME, organism-based. As to conditions: in vivo.
Series [5] deals with Rattus norvegicus. The series is described as follows: Inhibition of DPP4 in rat plasma at 5 mg/kg, po assessed as time required to inhibit 50% by PK/PD analysis. It is filed as functional.
A short description of series [6]: Clearance in rat plasma at 1 mg/kg, iv and 5 mg/kg, po. It is filed as ADME, organism-based.
A short description of series [7]: Clearance in dog plasma at 1 mg/kg, iv and 1 mg/kg, po. Type of series: ADME, organism-based, Canis lupus familiaris.
Series [8] in a line: Half life in human at 15 mg. It is filed as ADME, organism-based. As to conditions: in vivo. The procedure, abridged:
(§1)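 Human values projected from rat and dog ADME data by modeling; predicted plasma concentration–time profiles generated at varying doses.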

Series [9] is described as follows: Volume of distribution at steady state in human at 15 mg. It is filed as ADME, organism-based. As to conditions: in vivo, read-out: Vdss. The procedure, abridged:
as §1

Series [10] can be described thus: Volume of distribution at steady state in rat at 1 mg/kg, iv. Type of series: ADME, organism-based. The arrangement: dose 1 mg/kg, route intravenous. As to conditions: in vivo, read-out: Vdss.
Series [11] can be described thus: Clearance in human plasma at 15 mg. It is filed as ADME, organism-based. A digest of the protocol: as §1
Series [12] can be described thus: Bioavailability in human at 15 mg. As to conditions: in vivo. Type of series: ADME, organism-based. The procedure, abridged: as §1
Series [13] has as its target Dipeptidyl peptidase 2 (Homo sapiens, UniProt Q9UHL4). Description: Inhibition of human DPP2.
A short description of series [14]: Half life dog at 1 mg/kg, iv. Set-up: dose 1 mg/kg, route intravenous. Type of series: ADME, organism-based, Canis lupus familiaris. As to conditions: in vivo.
Series [15] in a line: Volume of distribution at steady state in dog at 1 mg/kg, iv. Set-up: dose 1 mg/kg, route intravenous. Type of series: ADME, organism-based, Canis lupus familiaris. As to conditions: in vivo, read-out: Vdss.
In series [16] the target is Voltage-gated inwardly rectifying potassium channel KCNH2 (Homo sapiens, UniProt Q12809). The series is described as follows: Inhibition of human ERG by patch-clamp assay. Background: In patch-clamp work, channel activity is measured electrically.

The structures appear in SMILES notation.

As a reminder, the IC50 is the concentration that inhibits the measured activity by half. A lower IC50 goes with higher potency. By half-life is commonly meant how long it takes for the measured level to halve. Lower therefore signals rapid decline. The term bioavailability denotes dose-corrected exposure relative to a reference, in per cent. Read a high bioavailability as much systemic uptake.

Chain of Dipeptidyl peptidase 4 (P27487 whole entry): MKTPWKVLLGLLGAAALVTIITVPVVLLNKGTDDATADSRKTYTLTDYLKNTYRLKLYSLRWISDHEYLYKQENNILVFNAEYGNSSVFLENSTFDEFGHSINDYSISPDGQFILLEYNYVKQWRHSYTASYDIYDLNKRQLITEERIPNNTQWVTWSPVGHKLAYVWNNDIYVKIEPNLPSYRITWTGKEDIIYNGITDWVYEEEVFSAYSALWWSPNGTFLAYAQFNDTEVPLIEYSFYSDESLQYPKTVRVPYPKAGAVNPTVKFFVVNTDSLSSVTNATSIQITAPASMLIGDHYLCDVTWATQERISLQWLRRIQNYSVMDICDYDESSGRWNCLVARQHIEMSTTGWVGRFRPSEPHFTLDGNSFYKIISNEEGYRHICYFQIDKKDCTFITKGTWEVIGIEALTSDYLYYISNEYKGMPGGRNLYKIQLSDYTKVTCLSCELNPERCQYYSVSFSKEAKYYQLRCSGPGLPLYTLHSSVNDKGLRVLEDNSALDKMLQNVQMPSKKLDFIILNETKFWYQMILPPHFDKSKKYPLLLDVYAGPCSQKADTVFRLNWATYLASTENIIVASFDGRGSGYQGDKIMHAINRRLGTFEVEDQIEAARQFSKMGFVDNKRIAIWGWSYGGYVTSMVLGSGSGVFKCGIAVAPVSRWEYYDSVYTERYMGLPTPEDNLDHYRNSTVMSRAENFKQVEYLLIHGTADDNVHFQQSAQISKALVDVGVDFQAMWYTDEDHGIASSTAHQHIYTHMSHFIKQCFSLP
Chain of Voltage-gated inwardly rectifying potassium channel KCNH2 (Q12809 whole entry): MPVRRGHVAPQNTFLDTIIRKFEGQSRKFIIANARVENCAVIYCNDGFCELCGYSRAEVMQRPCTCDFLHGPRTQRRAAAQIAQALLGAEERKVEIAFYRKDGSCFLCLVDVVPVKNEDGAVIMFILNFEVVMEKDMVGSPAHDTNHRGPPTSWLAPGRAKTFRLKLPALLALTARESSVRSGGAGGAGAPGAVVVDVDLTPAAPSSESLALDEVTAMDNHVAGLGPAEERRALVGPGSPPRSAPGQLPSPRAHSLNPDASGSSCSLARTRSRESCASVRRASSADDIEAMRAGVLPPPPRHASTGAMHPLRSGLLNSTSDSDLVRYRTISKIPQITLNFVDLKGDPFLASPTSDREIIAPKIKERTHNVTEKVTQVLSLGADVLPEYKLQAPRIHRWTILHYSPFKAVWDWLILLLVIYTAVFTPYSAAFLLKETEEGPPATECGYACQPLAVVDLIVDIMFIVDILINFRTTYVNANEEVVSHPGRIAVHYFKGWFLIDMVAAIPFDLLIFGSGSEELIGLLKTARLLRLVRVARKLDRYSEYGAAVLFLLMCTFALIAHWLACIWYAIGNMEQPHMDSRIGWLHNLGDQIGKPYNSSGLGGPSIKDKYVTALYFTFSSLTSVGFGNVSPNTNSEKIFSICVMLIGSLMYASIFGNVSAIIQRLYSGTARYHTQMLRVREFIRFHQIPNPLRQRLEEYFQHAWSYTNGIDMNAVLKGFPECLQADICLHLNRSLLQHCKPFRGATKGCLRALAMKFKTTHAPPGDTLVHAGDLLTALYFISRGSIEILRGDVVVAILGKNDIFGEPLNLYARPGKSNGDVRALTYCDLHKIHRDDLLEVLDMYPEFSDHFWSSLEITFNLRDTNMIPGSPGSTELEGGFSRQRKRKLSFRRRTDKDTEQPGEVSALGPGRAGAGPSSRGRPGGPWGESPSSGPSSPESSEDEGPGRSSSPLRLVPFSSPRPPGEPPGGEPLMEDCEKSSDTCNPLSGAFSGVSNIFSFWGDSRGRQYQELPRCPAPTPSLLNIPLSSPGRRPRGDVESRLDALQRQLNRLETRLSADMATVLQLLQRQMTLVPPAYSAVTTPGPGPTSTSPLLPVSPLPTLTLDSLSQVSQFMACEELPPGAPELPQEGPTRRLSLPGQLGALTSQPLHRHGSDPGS

Take `Fc1cc(F)c(C[C@@H]2CCCCN2)cc1F`: the IC50 in series [1] was > 30 µM.
For the compound `NCCc1cc(F)c(F)cc1F`, the IC50 in series [1] was > 30 µM.
Consider `Cc1cc2ncc(C(=O)N3CCC([C@H](N)Cc4cc(F)c(F)cc4F)CC3)c(C)n2n1`, for which the results for the half-life in [2], in [8] and in series [14] were 5.09 h, 3.5 h and 3.71 h, respectively. Besides, the bioavailability in [3] was 52%; in series [4], 70%; in series [12], 70%. In series [5], the Activity is >20 h. The clearance in [6] was found to be 18 mL/min/kg; in series [7] it was 12.9 mL/min/kg; in [11] it was 3.4 mL/min/kg. In addition, the figures for the Vd in series [9], in [10] and in series [15] were 1 L/kg, 2.2 L/kg and 2.2 L/kg, respectively. This compound registered an IC50 in [13] of 16.8 µM.
In the case of `Cc1ncc(C)c(C(=O)N2CCC([C@H](N)Cc3cc(F)c(F)cc3F)CC2)n1`, the Activity in series [5] was 8 h. The IC50 in [13] is > 30 µM; in [16] it was 85 µM.
With `Cc1nccnc1C(=O)N1CCC([C@H](N)Cc2cc(F)c(F)cc2F)CC1`, in [5], the Activity was 12 h. The IC50 was > 30 µM in series [13] and 55 µM in series [16].
Regarding `N[C@H](Cc1cc(F)c(F)cc1F)C1CCN(C(=O)c2cnc3ncccn23)CC1`, in series [5], the Activity was >24 h. Also, the IC50 in series [13] came to 10.8 µM.
In [13], `N[C@H](Cc1cc(F)c(F)cc1F)C1CCN(C(=O)c2ccc(F)cc2F)CC1` registered an IC50 of 11.1 µM.
Regarding `N[C@H](Cc1cc(F)c(F)cc1F)C1CCN(C(=O)c2cc3ccccc3cn2)CC1`, 10.2 µM corresponded to half-maximal inhibition in series [13] (IC50).
`N[C@H](Cc1cc(F)c(F)cc1F)CC1CCCCC1`: the half-maximal inhibitory concentration (IC50) in series [1] was > 30 µM.
With `Nc1nccnc1C(=O)N1CCC([C@H](N)Cc2cc(F)c(F)cc2F)CC1`, the IC50 in [13] is 9.11 µM.

The values are drawn from ChEMBL document CHEMBL1153974, “Piperidinyl-2-phenethylamino inhibitors of DPP-IV for the treatment of type 2 diabetes” (Bioorg Med Chem Lett, 2009).
